Reference: ChEMBL document CHEMBL1123750, “Imidazole anticonvulsants: structure-activity relationships of [(biphenylyloxy)alkyl]imidazoles” (1987)

What was measured:
Type in all cases: functional
Mus musculus [1] = experiment: Effective dose to produce anticonvulsant activity using maximal electroshock assay (MES) evaluated in mice after oral administration
In short: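 Mice given oral doses as a suspension in 5% acacia/water. Corneal electroshock (40 mA, 0.1 s, ac). Retest at the time of peak effect with at least four doses, 12 mice per dose. ED50 is for prevention of tonic-extensor convulsions, by Litchfield–Wilcoxon with 95% confidence limits.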

Mus musculus [2] = experiment: Time to peak anticonvulsant effect (TPE) evaluated in mice after oral administration
In short: (§1)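 Three groups of mice given a range of oral doses in 5% acacia/water. Challenged by corneal MES (40 mA, 0.1 s, ac) at 0.5, 1, 2, 3 and 4 h posttreatment. Time of peak protection against seizures recorded.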

Mus musculus [3] = experiment: Anticonvulsant activity using hexobarbital-induced (100 mg/kg dose was administered intraperitoneally) sleeping time assay evaluated in mice
In short: (§2)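 Groups of 10 fasted mice dosed orally with test compound in 5% acacia/water; at the previously determined time of peak effect, hexobarbital given ip, solubilized with stoichiometric NaOH. Duration of loss of righting reflex monitored. Mean ± SEM for 10 animals, compared against vehicle controls.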

Mus musculus [4] = experiment: Effective dose to produce anticonvulsant activity using horizontal screen test (HS) evaluated in mice after oral administration
In short: (§3)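 Fasted male CF1 mice (20–25 g), oral suspension in 5% acacia/water. Each mouse placed on a screen, rod rotated 180°, and return to the top within 1 min scored. Peak time found at 0.5–4 h. Retest at that time with at least four doses, 12 mice per dose. ED50 by Litchfield–Wilcoxon with 95% confidence limits.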

Mus musculus [5] = experiment: Effective dpse to produce anticonvulsant activity using horizontal screen test (HS) evaluated in mice after oral administration; in short: as §3
Mus musculus [6] = experiment: Anticonvulsant activity using hexobarbital-induced (100 mg/kg dose was administered intraperitoneally)sleeping time assay evaluated in mice; in short: as §2
Mus musculus [7] = experiment: Anticonvulsant activity using hexobarbital-induced (100 mg/kg dose was administered intraperitoneally) sleeping time assay evaluated in mice after oral administration; in short: as §2
Mus musculus [8] = experiment: Time to peak anticonvulsant effect (TPE) was determined in mice after oral administration; in short: as §1

**Q.** For `Cl.c1ccc(-c2ccccc2OCCCCn2ccnc2)cc1`, which ED50 (Mus musculus [1]) is on record?
**A.** The ED50 was 29.8 mg/kg.

**Q.** What about the TPE (Mus musculus [2]) of the same compound?
**A.** Its TPE is 0.5 h.

**Q.** And the “Hexobarb ST” value (Mus musculus [3])?
**A.** The value was 124.3 min.

**Q.** What about the ED50 (Mus musculus [4]) of the same compound?
**A.** The ED50 was greater than 200 mg/kg.

**Q.** Which results are given for `O=C1NC(=O)C(c2ccccc2)(c2ccccc2)N1` [PHENYTOIN]?
**A.** ED50 (Mus musculus [1]): 9.4 mg/kg; TPE (Mus musculus [2]): 1 h; ED50 (Mus musculus [5]): 210 mg/kg

**Q.** `Cl.c1ccc(-c2ccc(OCCn3ccnc3)cc2)cc1` was tested. Which “Hexobarb ST” value (Mus musculus [6]) did it give?
**A.** Its value is 697.5 min.

**Q.** What about the ED50 (Mus musculus [1]) of the same compound?
**A.** The ED50 was 44 mg/kg.

**Q.** What about the TPE (Mus musculus [2]) of the same compound?
**A.** Its TPE is 2 h.

**Q.** And the ED50 (Mus musculus [4])?
**A.** The ED50 was greater than 400 mg/kg.

**Q.** Which ED50 (Mus musculus [1]) does the source give for `CC(O)(Cn1ccnc1)c1ccc2c(c1)Cc1ccccc1-2` (centres undefined) here?
**A.** Its ED50 is 10 mg/kg.

**Q.** For `Cl.c1ccc(-c2ccccc2OCCCn2ccnc2)cc1`, which ED50 (Mus musculus [1]) is on record?
**A.** Its ED50 is 21.3 mg/kg.

**Q.** And the TPE (Mus musculus [2])?
**A.** Its TPE is 1 h.

**Q.** And the “Hexobarb ST” value (Mus musculus [3])?
**A.** The value was 126.7 min.

**Q.** And the ED50 (Mus musculus [4])?
**A.** Its ED50 is greater than 280 mg/kg.

**Q.** For `Cl.c1ccc(-c2ccccc2OCCn2ccnc2)cc1`, which ED50 (Mus musculus [1]) is on record?
**A.** The ED50 was 15.5 mg/kg.

**Q.** And the “Hexobarb ST” value (Mus musculus [7])?
**A.** Its value is 252.1 min.

**Q.** And the ED50 (Mus musculus [4])?
**A.** Its ED50 is 320 mg/kg.

**Q.** And the TPE (Mus musculus [8])?
**A.** Its TPE is 1 h.

**Q.** Which ED50 (Mus musculus [1]) does the source give for `Cl.c1ccc(-c2cccc(OCCn3ccnc3)c2)cc1` here?
**A.** The ED50 was 20.5 mg/kg.

**Q.** And the TPE (Mus musculus [2])?
**A.** Its TPE is 4 h.

**Q.** And the “Hexobarb ST” value (Mus musculus [3])?
**A.** The value was 334 min.

**Q.** What about the ED50 (Mus musculus [4]) of the same compound?
**A.** Its ED50 is greater than 200 mg/kg.

**Q.** `O=C(Cn1ccnc1)c1ccc2ccccc2c1` [NAFIMIDONE] was tested. Which ED50 (Mus musculus [1]) did it give?
**A.** The ED50 was 56 mg/kg.

**Q.** `c1ccc(OCCn2ccnc2)cc1` was tested. Which ED50 (Mus musculus [1]) did it give?
**A.** The ED50 was 130 mg/kg.

**Q.** And the TPE (Mus musculus [2])?
**A.** The TPE was 4 h.

**Q.** What about the “Hexobarb ST” value (Mus musculus [3]) of the same compound?
**A.** The value was 434.2 min.

**Q.** What about the ED50 (Mus musculus [4]) of the same compound?
**A.** Its ED50 is greater than 280 mg/kg.
